Assay outcomes: PubChem BioAssay, Sanford-Burnham Center for Chemical Genomics
SENP8 block-1: inhibitors of human SENP8 protease | Q96LD8 | recombinant SENP8, Nedd8 substrate fluorescence | inhibition, % at 20 µM | 360,000 tested, 0.64% active; in the data active = inhibition mostly above about 40%, no sharp cut-off; inactive = mostly below about 27%
Target sequence (Q96LD8 whole entry, looked up): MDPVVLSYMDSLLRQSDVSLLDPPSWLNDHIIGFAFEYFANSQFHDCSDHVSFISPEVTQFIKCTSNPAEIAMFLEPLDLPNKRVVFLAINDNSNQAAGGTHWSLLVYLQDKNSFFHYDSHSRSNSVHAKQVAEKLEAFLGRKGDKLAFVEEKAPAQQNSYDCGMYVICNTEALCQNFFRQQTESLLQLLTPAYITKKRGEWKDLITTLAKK
SENP6 inh: SENP6 protease inhibition | Q9GZR1 | Recombinant SENP6 catalytic domain, aminoluciferin luminescence | inhibition, % at 10 µM | 330,000 tested, 1.8% active;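 active = inhibition above about 50% at the single tested dose, limit read from the data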;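 note: plate controls were DMSO wells with enzyme for no effect and DMSO wells lacking enzyme for full effect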
SENP1 inh: inhibitors of human SENP1 SUMO protease catalytic domain | recombinant SENP1 catalytic domain, CyPet-SUMO1-YPet FRET cleavage | AID 624204 | inhibition, % at 10 µM | 360,000 tested, 0.21% active | Q9P0U3;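 active = inhibition at least 30% at 10 µM, raw YFP signal under a set limit, fluorescence ratio 0.5 to 1.5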;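 note: 0% = enzyme with DMSO and 100% = no enzyme wells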
Target sequence (Q9P0U3 419-644 limits assumed): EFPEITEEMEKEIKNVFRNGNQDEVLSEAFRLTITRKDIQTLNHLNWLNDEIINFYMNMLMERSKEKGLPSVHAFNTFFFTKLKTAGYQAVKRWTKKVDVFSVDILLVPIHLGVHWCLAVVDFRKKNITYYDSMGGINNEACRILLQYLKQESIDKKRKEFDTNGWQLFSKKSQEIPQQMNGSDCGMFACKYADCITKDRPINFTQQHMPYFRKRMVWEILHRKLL
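System: Recombinant human SENP1 catalytic domain, His6-tagged | Incubation: Enzyme reaction for 50 min at room temperature, dark | Medium: Tris pH 8 with BME, BSA, NP40 and catalase | Also added: 25 nM SUMO1 FRET substrate | Compound: 10 µM single point, 0.5% DMSO | Measured by: FRET fluorescence in CFP and YFP emission channels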
SENP7 inh: inhibitors of human SENP7 protease; inhibition, % at 5 µM; Q9BQF6; 330,000 tested, 1.5% active; recombinant SENP7, Z-RLRGG-aminoluciferin luminescence, 40 min; AID 434973;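 active = inhibition above about 50% at the single test dose, limit read from the data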;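 note: plate controls were DMSO with enzyme for no effect and no enzyme buffer wells for full effect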
NRP1-CendR mod: alters CendR peptide binding to human NRP-1 | O14786 | FAM-RPARPAR peptide binding to NRP-1, fluorescence polarization | inhibition, % at 25 µM | 360,000 tested, 0.85% active | AID 602438;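 active = inhibition or corrected inhibition above about 18%, plus a signal ratio from 0.5 to 1.5, limit read from the data, passing the limit was not always enough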
SENP8 block-2: blocks the human protease SENP8; purified SENP8, Z-RLRGG-aminoluciferin cleavage, luminescence; inhibition, % at 10 µM; 330,000 tested, 1.2% active; in the data active = inhibition above about 50%
An asterisk follows results filed as active; / = no result given; ! = not active in a repeat. This is a sample that favours compounds with a hit; in the whole collection about 3.3% have one here.

SMILES	SENP8 block-1	SENP6 inh	SENP1 inh	SENP7 inh	NRP1-CendR mod	SENP8 block-2
COc1cccc(/C=C/C(=O)OCC(=O)Nc2cc(C(F)(F)F)ccc2Cl)c1	-364.1	-6.3	2.7	1.5	38.6*	-13.9
Cc1cnc(-c2nc3ccccc3n2C(C(=O)Nc2c(C)cccc2C)C2CC2)cn1 (stereo unspecified)	-391.9	/	2.3	/	11.4	/
O=C(C[C@H]1C(=O)N(Cc2ccccc2)C[C@@H]1Cc1ccccc1)Nc1ccc(Br)cc1	21.3	/	1.6	/	1.9	/
CN(Cc1ccccc1)c1nc(N)c([N+](=O)[O-])c(NCc2ccccc2)n1	11.8	6.7	1.2	-2.7	22.2*	-0.9
CCCCC[C@@H](C)N1C[C@H](COCc2ccccc2)Oc2cc(N3CC[C@H](O)C3)ccc2S1(=O)=O	14.4	/	1.5	/	19.9*	/
NCCc1cnc[nH]1	-4.7	1.6	-5.3	3.2	19.2*!	-1.1
COc1ccccc1OCC(=O)NNC(=O)CSC(=S)N1CCCC1	8.5	-4.0	1.1	-10.8	23.6*	5.6
O=C(Cn1cnc2c(OCc3ccccc3)ncnc21)NCCc1c[nH]c2ccccc12	11.7	26.4	1.4	6.7	3.0	2.9
Cc1cc(C(O)c2ncc(-c3ccccc3)[nH]2)ccc1F (stereo unspecified)	2.9	/	1.3	/	0.2	/
O=C1C=CC(=O)N1c1ccc2c(c1)C(NC(=O)C(F)(F)F)c1ccccc1-2 (stereo unspecified)	-4.1	/	2.6	/	-4.0	/
O=C(O)c1ccc(NC2=C(n3nnc4ccccc43)C(=O)c3ccccc3C2=O)cc1	54.6*	-1.7	2.7	34.1	16.5	45.5
CC(=O)NN1C(=O)/C(=C\c2ccc(Br)o2)SC1=S	29.4	-7.3	55.0*	5.4	-120.5	9.3
Nc1nc(-c2ccccc2)c(N=Nc2ccccc2Cl)s1	66.2*	-10.6	8.8	-4.6	-6.6	-6.9
COCCNC(=O)/C(C#N)=C/c1cccc(/C=C(\C#N)C(=O)NCCOC)c1	9.4	/	0.8	/	11.0	/
O=C(Nc1nc2c(s1)CCCC2)c1cccs1	-37.1	95.0*	1.0	96.4*	-1.4	92.4*
Cc1cn([C@H]2C[C@H](O)[C@@H](CCC(=O)NCCCn3ccnc3)O2)c(=O)[nH]c1=O	5.5	/	-0.3	0.8	31.3*	/
C/C(=N\NC(=O)c1cc([N+](=O)[O-])cc([N+](=O)[O-])c1)c1ccco1	19.8	-1.6	1.0	-1.6	25.0*	-1.1
O=S(=O)(O)c1nnc2sc3ccccc3n12	9.5	-1.5	2.2	-0.6	-1.4	3.5
CCOc1cc(C2C3=C(CCCC3=O)OC3=C2C(=O)CCC3)cc([N+](=O)[O-])c1O	23.3	-7.3	2.8	1.4	26.2*	-1.8
OCCCn1c(C2CCCN2c2nc(-c3ccc(Cl)cc3)cs2)nc2cc(Cl)c(N3CCCCC3)cc21 (stereo unspecified)	-0.7	2.6	-1.8	-3.2	30.4*	8.2
Cc1cc(-c2ccccc2)[nH]c(=O)c1C#N	-385.2	6.6	0.9	1.8	2.6	-3.8
CCCCC1Cc2[nH][nH]c(=O)c2C(c2ccc(F)cc2)O1 (stereo unspecified)	19.0	/	4.1	/	-11.5	/
O=C(c1cccn2c(=O)c3cc4ccccc4cc3nc12)N1CCN(c2ccccc2)CC1	/	45.2	/	69.8*	/	27.8
Cc1ccc(C(=O)Nc2nc3nc(-c4ccccc4)cc(=O)n3[nH]2)cc1	7.5	-1.5	-0.7	2.5	-20.8	-1.5
COc1cccc(CN2CCNC(=O)C2CC(=O)NC2CCCCC2)c1OC (stereo unspecified)	-12.1	5.0	-10.0	-2.0	4.1	-1.9
CCOC(=O)c1nn(-c2ccccc2)c(=O)c2c(N)scc12	54.6*	1.8	11.4	-3.9	12.4	-0.2
O=C(CCCC(=O)c1ccccc1)NCCc1ccccc1	27.1	4.5	0.6	1.4	-3.2	3.2
CC(=O)Nc1cccc(-c2ccnc3c2CC(C(=O)Nc2cccc(N(C)C)c2)O3)c1 (stereo unspecified)	-143.2	/	4.3	/	-21.0	/
